Tests used:
[1] = In vivo biodistribution study; set-up: species or system Kunming mice; conditions: mice, intravenous, DOX equivalent 5 mg/kg; heart, spleen, lung, kidney
[2] = Pharmacokinetic studies in rats; assay type: in vivo, Sprague Dawley rats; conditions: at 4 hours postinjection, DOX equivalent dose 10 mg/kg
In short: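 Sprague Dawley rats, 5 per group, given 10 mg/kg DOX equivalent. Jugular blood drawn 10 min to 8 h, plasma spun off immediately. Salicylic acid internal standard added, then perchloric acid precipitation. Supernatant run on C18 HPLC in NH4H2PO4 (0.01 mol/L)-acetonitrile-acetic acid (76:24:0.4) at 1.0 mL/min, 233 nm, 40°C. Two-compartment pharmacokinetic modelling.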

HepG2 cells = assay type: cell-based, human; conditions: 2 hours, DOX equivalent 30 μg/mL
In short: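 HepG2 cells in DMEM/10% FBS, 37°C, […], exposed 2 h at 37°C to free or liposomal drug at 30 μg/mL DOX equivalent. Confocal: 7 × 10^4 cells/well on cover glass, 50% confluence, PBS-washed, paraformaldehyde-fixed, Triton-permeabilised, DAPI-stained, ex/em 488/560 nm. Flow: 80% confluence, ex 488/em 575 nm, drug-free cells as reference, n = 3. Competition: 100 mM Gal stock added before liposomes.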

COc1cccc2c1C(=O)c1c(O)c3c(c(O)c1C2=O)C[C@@](O)(C(=O)CO)C[C@@H]3O[C@H]1C[C@H](N)[C@H](O)[C@H](C)O1 [Free DOX, doxorubicin]
DOX fluorescence in other organs [1]: fluorescence was also observed in the heart, spleen, and kidney | Plasma concentration of DOX [2]: 0.18 µg/mL | Cellular uptake of DOX (fluorescence) (HepG2 cells): most intense intracellular fluorescence

Reference: publication PMC3746791 (International Journal of Nanomedicine, 2013)
